TRPML3 agonist – human mucolipin-3 channel agonism. 220,000 compounds, 0.29% hits. Q8TDD5. activation, % at 3 µM. HEK293 TRPML3-YFP, Fluo-8 calcium fluorescence; 100% = the carbachol control signal. AID 1448;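 active = activation above its plate's cutoff, the mean activation of the plate's test wells plus 3 SD, cut at about 12% in these data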;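 also: 0% = DMSO only wells and 100% = carbachol wells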
Target sequence (Q8TDD5 whole entry, looked up): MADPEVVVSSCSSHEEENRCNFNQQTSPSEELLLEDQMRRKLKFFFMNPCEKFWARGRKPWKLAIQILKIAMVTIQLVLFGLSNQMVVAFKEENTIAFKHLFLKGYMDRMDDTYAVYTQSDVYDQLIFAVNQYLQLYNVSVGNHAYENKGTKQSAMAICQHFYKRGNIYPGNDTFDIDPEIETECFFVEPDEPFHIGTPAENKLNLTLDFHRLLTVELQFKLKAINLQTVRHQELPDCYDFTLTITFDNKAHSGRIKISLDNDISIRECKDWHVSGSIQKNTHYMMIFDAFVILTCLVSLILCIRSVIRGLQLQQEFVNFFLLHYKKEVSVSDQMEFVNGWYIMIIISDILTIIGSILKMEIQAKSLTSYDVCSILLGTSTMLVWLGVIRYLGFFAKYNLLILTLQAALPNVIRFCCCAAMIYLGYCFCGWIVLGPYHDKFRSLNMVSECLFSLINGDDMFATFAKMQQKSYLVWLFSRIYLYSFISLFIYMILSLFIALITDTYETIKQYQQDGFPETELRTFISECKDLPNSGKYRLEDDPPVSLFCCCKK
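Material: HEK293 cells stably carrying human TRPML3-YFP; compound dosing: single dose, 3 µM final nominal compound, 0.3% DMSO final; incubation: 1-h 37 °C dye load, 5-s basal, 120-s post-compound reads; technique: Fluo-8 intracellular calcium fluorescence, excitation 470-495 nm, emission 515-575 nm; read-out basis: percent activation from peak-to-basal fluorescence ratio, scaled between DMSO and carbachol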
zfTRPN1 agonist – agonists of zebrafish TRPN1 channel; 220,000 compounds, 0.18% hits; HEK293 zebrafish TRPN1-YFP, Fluo-8 calcium fluorescence; 100% = response to 87 µM carbachol; AID 1424; activation, % at 3 µM;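 active = activation above its plate's cutoff, the mean activation of test wells on that plate plus 3 SD, cut at about 19% in these data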;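 also: 0% = DMSO alone and 100% = 87 µM carbachol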
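Material: zebrafish TRPN1-YFP in HEK293 cells; Doses: single test compound dose, 3 µM nominal, 0.3% DMSO; Timing: dye loading 1 h at 37 °C, then 30 min room temperature; Technique: intracellular calcium fluorescence with Fluo-8; Benchmarks: high carbachol 87 µM, low DMSO alone.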
CRFR2-BP antag – blocks CRF-induced signaling of the CRF-BP/CRF-R2 complex; AID 588475; inhibition, % at 11.8 µM; 350,000 compounds, 0.59% hits; HEK293 CRF-R2/CRF-BP, CRF-induced calcium fluorescence;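 active = inhibition of the ligand-induced calcium signal above about 50% at the single tested concentration, limit read from the data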
CRFR2-BP ag – CRF-BP/CRF-R2 complex agonism; HEK293 CRF-R2/CRF-BP, calcium dye fluorescence (FLIPR); percent of saturating CRF peptide response; activation, % at 13.2 µM; 350,000 compounds, 0.46% hits; AID 588473;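 active = activation of at least 50%, plus an integration ratio under a set limit after plate pattern correction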;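 also: plate controls were neutral control wells without compound for no effect and CRF at EC100 for full effect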
Starred values were filed as active, the others as inactive. The list is not random: actives were taken first. Their share in the collection is about 1.2%.

Screening CCCNC(=O)c1nnsc1S(=O)(=O)c1ccc(Cl)cc1 returned TRPML3 agonist 5.0, zfTRPN1 agonist -0.1, CRFR2-BP antag 70.2* and CRFR2-BP ag 11.2.
For O=C(c1ccco1)N1N=C(C2CCCCC2)CC1(O)C(F)(F)F (stereo not given) the results were TRPML3 agonist -1.4, zfTRPN1 agonist -0.9, CRFR2-BP antag -10.4 and CRFR2-BP ag -0.6.
Screening O=c1nc(-c2ccccc2)n(-c2ccc(Cl)cc2)[nH]1 returned TRPML3 agonist 0.7, zfTRPN1 agonist 0.2, CRFR2-BP antag 39.2 and CRFR2-BP ag 90.5*.
COc1cccc(N2CCN(C3CC(=O)N(c4ccc(F)c(Cl)c4)C3=O)CC2)c1 (stereo not given) was read as TRPML3 agonist 0.9, zfTRPN1 agonist -0.7, CRFR2-BP antag 1.0 and CRFR2-BP ag -1.1.
Screening NC(=S)NNC(=O)C12CC3CC(CC(C3)C1)C2 returned TRPML3 agonist 2.9, zfTRPN1 agonist 28.5*, CRFR2-BP antag -26.2 and CRFR2-BP ag 125.1*.
For O=C(Nc1cccc(S(=O)(=O)N2CCCCC2)c1)c1ccccc1NS(=O)(=O)c1ccc(F)cc1 the results were TRPML3 agonist 1.6, zfTRPN1 agonist 1.0, CRFR2-BP antag 85.0* and CRFR2-BP ag 63.7*.
CC1=CC2=NC(=O)CC(C)(C(=O)N(CC(=O)NC3CCCC3)c3ccccc3C)N2C=C1 (stereo not given) was read as TRPML3 agonist 0.6, zfTRPN1 agonist 1.1, CRFR2-BP antag -1.3 and CRFR2-BP ag -1.3.
Screening Cc1sc2ncnc(N3CCC(C(=O)Nc4sc5c(c4C(N)=O)CCC(C)C5)CC3)c2c1C (stereo not given) returned CRFR2-BP antag -2.7 and CRFR2-BP ag 0.0.
CC1CCCCC1NC(=O)COC(=O)c1ccc([N+](=O)[O-])o1 (stereo not given) was read as CRFR2-BP antag 6.2 and CRFR2-BP ag -1.8.
Screening CN(C)CCCNCCCNC(=O)c1ccncc1 returned TRPML3 agonist 0.1, zfTRPN1 agonist 0.1, CRFR2-BP antag 23.0 and CRFR2-BP ag 0.1.
Screening COc1ccccc1C1=NN(C2=NN=C(N)Cc3ncnn32)C(O)(C(F)(F)F)C1 (stereo not given) returned TRPML3 agonist 0.1, zfTRPN1 agonist -0.3, CRFR2-BP antag -58.7 and CRFR2-BP ag -3.4.
For CCCCCCc1cc2cc(C(=O)Nc3cccc(OC)c3)c(=O)oc2cc1O the results were TRPML3 agonist 0.3, zfTRPN1 agonist 1.3, CRFR2-BP antag -12.1 and CRFR2-BP ag 57.1*.
For O=C(COC(=O)c1ccccc1C(=O)c1ccc(Cl)c([N+](=O)[O-])c1)NC1CC1 the results were TRPML3 agonist 0.2, zfTRPN1 agonist -1.1, CRFR2-BP antag 52.0* and CRFR2-BP ag -5.9.
`COc1cc(NC(=O)[C@H](C)NC(=O)N2CCn3c2nc2ccccc23)cc(OC)c1` gave CRFR2-BP antag 85.7* and CRFR2-BP ag -0.5.
Cc1cc(NC(=O)CN2C(=O)NC(C)(c3ccc(OC(F)F)cc3)C2=O)no1 (stereo not given) was read as TRPML3 agonist 7.3, zfTRPN1 agonist 14.6, CRFR2-BP antag -67.5 and CRFR2-BP ag 78.3*.
For CCCCCCNC(=O)O[C@H]1C[C@@H]2C(=O)N(c3ccccc3)C(=O)[C@@H]2[C@@H]2CN(S(=O)(=O)c3ccc(C)cc3)C[C@]12O the results were CRFR2-BP antag 5.3 and CRFR2-BP ag 1.9.
For O=c1cc(-c2ccc([N+](=O)[O-])cc2)nc2cc(-c3ccc(F)cc3)[nH]n12 the results were TRPML3 agonist 0.3, zfTRPN1 agonist 0.5, CRFR2-BP antag 75.1* and CRFR2-BP ag -3.1.
Screening CSc1ccccc1OCc1cc(C(=O)NCc2csc(C(C)C)n2)no1 returned CRFR2-BP antag 104.8* and CRFR2-BP ag 0.3.
Screening COc1ccc(CNC(=O)CN2C(=O)NC3(CCCCCC3)C2=O)cc1OC returned TRPML3 agonist 1.0, zfTRPN1 agonist 0.9, CRFR2-BP antag -2.0 and CRFR2-BP ag -0.3.
Screening Cc1ccc(S(=O)(=O)CC(=O)c2ccccc2)cc1 returned TRPML3 agonist -0.4, zfTRPN1 agonist -0.5, CRFR2-BP antag 8.7 and CRFR2-BP ag -6.0.
O=C(CCN1CCCCC1)c1ccc2c(c1)OCO2 was read as TRPML3 agonist 0.1, zfTRPN1 agonist 2.1, CRFR2-BP antag 50.8* and CRFR2-BP ag -2.3.
Cc1noc(/C=C/N(C)C)c1S(=O)(=O)N1CCC(C(=O)Nc2ccc(Cl)cc2)CC1 was read as CRFR2-BP antag 90.3* and CRFR2-BP ag -1.2.
Cc1ccc(C)c(N/C(N)=N/c2nc(C)cc(C)n2)c1 was read as TRPML3 agonist 20.8*, zfTRPN1 agonist 35.8*, CRFR2-BP antag -34.1 and CRFR2-BP ag 36.7.
For Cn1c2ccccc2c(=O)c2c(=O)n(-c3ccccc3)c(C3CCCCC3)nc21 the results were TRPML3 agonist 0.4, zfTRPN1 agonist 0.4, CRFR2-BP antag -18.9 and CRFR2-BP ag -1.5.
`Cc1cc(N2CCCCC2)nc(N)n1` gave TRPML3 agonist 11.2, zfTRPN1 agonist 10.9, CRFR2-BP antag -46.8 and CRFR2-BP ag 235.3*.
`O=[N+]([O-])c1ccc(N2N=C(c3ccco3)CC2c2ccccc2)cc1` (stereo not given) gave TRPML3 agonist 0.1, zfTRPN1 agonist 1.3, CRFR2-BP antag -122.3 and CRFR2-BP ag 51.4*.
O=c1[nH]cnc(O)c1Nc1cccc(Cl)c1 was read as CRFR2-BP antag -16.6 and CRFR2-BP ag 0.7.
Screening Cc1ccc(C(=O)N/N=C(/CC(=O)c2cccs2)C(F)(F)F)cc1 returned TRPML3 agonist 0.7, zfTRPN1 agonist 2.3, CRFR2-BP antag 79.5* and CRFR2-BP ag 20.1.
Screening CC(Oc1cccc(Br)c1)C(=O)Nc1cccc(S(=O)(=O)N2CCOCC2)c1 (stereo not given) returned CRFR2-BP antag -2.0 and CRFR2-BP ag 1.5.
`CC1CCCCC1NC(=O)CCCCCn1c(=S)[nH]c2ccsc2c1=O` (stereo not given) gave CRFR2-BP antag 92.7* and CRFR2-BP ag -1.2.
`CCc1cc2c(Nc3ccccc3O)nc(C)nc2s1` gave CRFR2-BP antag 13.2 and CRFR2-BP ag -0.2.
`Cc1ccc(S(=O)(=O)c2nc(C)oc2N2CCOCC2)cc1` gave TRPML3 agonist 0.7, zfTRPN1 agonist 0.3, CRFR2-BP antag -4.9 and CRFR2-BP ag 0.2.
`CC1(C)CC(=O)C(C2C3=C(CC(C)(C)CC3=O)Oc3ccccc32)C(=O)C1` (stereo not given) gave TRPML3 agonist -0.9, zfTRPN1 agonist 0.1, CRFR2-BP antag 24.3 and CRFR2-BP ag -4.4.
For Cn1c(=O)c(NCCc2ccccc2)c2c3c(cccc31)C(=O)c1ccccc1-2 the results were TRPML3 agonist 82.8*, zfTRPN1 agonist 125.9*, CRFR2-BP antag -206.5 and CRFR2-BP ag 273.4.
`CC(C)CC(=NNC(=O)c1ccncc1)c1cc(Cl)ccc1O` gave CRFR2-BP antag -107.1 and CRFR2-BP ag 149.7*.
Cc1ccccc1-c1cc2nc(-c3ccc([N+](=O)[O-])cc3)cc(=O)n2[nH]1 was read as TRPML3 agonist 1.0, zfTRPN1 agonist 0.5, CRFR2-BP antag 70.5* and CRFR2-BP ag -3.0.
COc1ccc(C2CC(=O)N(c3ccccc3)C3=C2C(=O)CCC3)cc1 (stereo not given) was read as TRPML3 agonist -0.3, zfTRPN1 agonist -1.1, CRFR2-BP antag 2.7 and CRFR2-BP ag -0.1.

Assay outcomes deposited in PubChem BioAssay by several laboratories.
